Target: Protein phosphatase methylesterase 1 (Homo sapiens) (UniProt Q9Y570)
Experiment: lysate PME-1 activity-based profiling inhibitors – cell lysate, gel ABPP, fluorescence, HeLa, MDA-MB-231, late-stage follow-up (AID 463146)
Conditions: HeLa/MDA-MB-231 lysate, FP-Rh gel ABPP fluorescence, at 10 µM (top of the series)
Method in brief: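 Assay system: PME-1 in HeLa or MDA-MB-231 lysate; amount: soluble proteome at 1 mg/mL total protein; technique: in-gel fluorescence after SDS-PAGE; buffer or medium: DPBS as proteome buffer; controls: DMSO high control, gel background low control; read-out: % inhibition from PME-1 band intensity; times: 30 min compound at 25 °C, 20 min probe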

Protein phosphatase methylesterase 1 (Homo sapiens), sequence (Q9Y570 whole entry, looked up): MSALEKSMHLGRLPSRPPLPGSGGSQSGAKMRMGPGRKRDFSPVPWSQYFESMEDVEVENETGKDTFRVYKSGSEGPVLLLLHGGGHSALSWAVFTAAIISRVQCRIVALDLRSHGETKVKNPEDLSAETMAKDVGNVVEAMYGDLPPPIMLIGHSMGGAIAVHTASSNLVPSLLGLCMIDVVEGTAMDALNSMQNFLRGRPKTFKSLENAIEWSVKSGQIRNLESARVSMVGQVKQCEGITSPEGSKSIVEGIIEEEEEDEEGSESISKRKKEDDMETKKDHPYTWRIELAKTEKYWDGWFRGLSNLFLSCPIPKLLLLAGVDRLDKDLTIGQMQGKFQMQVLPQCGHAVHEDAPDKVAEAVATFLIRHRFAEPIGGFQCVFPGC

Row | inhibition (HeLa Lysate) [%] | inhibition (MDA-MB-231 Lysate) [%] | SMILES
1 | 100 | 100 | COC(=O)N1C(=O)[C@](c2ccccc2)(C2CCCCC2)N1C(=O)OC
2 | 100 | 100 | COC(=O)N1C(=O)[C@](c2ccccc2)(C2CCCC2)N1C(=O)OC
3 | 100 |  | COC(=O)N1C(=O)[C@@](c2ccccc2)(C2CCCCC2)N1C(=O)OC
4 | 100 |  | COC(=O)N1C(=O)[C@@](c2ccccc2)(C2CCCC2)N1C(=O)OC
